Pyk2 oligo antag – antagonists of Pyk2 self-association, primary screen, Q293 cells, FERM NanoBiT luminescence, HTS | Protein-tyrosine kinase 2-beta (Homo sapiens), Q14289 | stronger effect = lower value | z-score (the deposit names both 25 µM and 10 µM) | 99,000 compounds, 0.83% hits | AID 1347419, 2020;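 active = Z-score of -3 or lower, scaled per plate to the spread of control and sample wells; inactive = z-score above -3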;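 also: negative z-score means lost luminescence so less FERM oligomerization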
LYP inh 2 – PTPN22 phosphatase inhibitors, primary screen, biochemical, DiFMUP fluorescence, 2 µM | AID 640, 2007 | 96,000 compounds, 0.21% hits | inhibition, % at 2 µM | Tyrosine-protein phosphatase non-receptor type 22 (Homo sapiens), Q9Y2R2 | recombinant LYP catalytic domain;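 active = inhibition at 2 µM at or above a set limit, the screen mean plus 3 SD, cut at about 24% in these data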;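 also: 0% = DMSO with enzyme and 100% = enzyme fully blocked by orthovanadate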
Rev-RRE block – HIV-1 Rev-RRE binding inhibitors, primary screen, biochemical, FRET, protein-RNA interaction; AID 704, 2007; 97,000 compounds, 0.79% hits; Rev peptide-RRE RNA binding; inhibition, % at 8 µM;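 active = inhibition above the screen-wide mean plus 3 SD, cut at about 35% in these data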;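 also: 0% = median DMSO wells and 100% = median Neomycin B control wells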
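Test system – labelled RRE RNA duplex and labelled Rev peptide · Signal – fluorescein-to-Cy5 FRET, 480 nm excitation · Evaluation – % inhibition of FRET ratio versus controls · Benchmarks – DMSO low control, neomycin B high control · Incubation – 5 min RNA-compound premix plus 15 min binding step, 25 °C · Medium – HEPES pH 7.5 salt buffer with EDTA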
PTPN22 act – LYP phosphatase activators, primary screen, biochemical, DiFMUP fluorescence, 2 µM; Tyrosine-protein phosphatase non-receptor type 22 (Homo sapiens), Q9Y2R2; recombinant LYP; 0 = plate median, 100 = signal doubled; activation, % at 2 µM; 96,000 compounds, 0.11% hits; AID 697, 2007;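 active = activation at 2 µM above a set limit, the mean plus 5 SD, cut at about 37% in these data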
* hit, by the source's call; . = no result shown; [ ] = another dose, or the depositor's remark. An excerpt weighted towards active compounds, which were near 1.8% of everything screened.

SMILES | Pyk2 oligo antag | LYP inh 2 | Rev-RRE block | PTPN22 act
CCN(Cc1ccccc1)S(=O)(=O)c1ccc(C(=O)Nc2nnc(-c3ccccc3OC)o2)cc1 | -3.91* | 12.0 | 10.3 | -12.4
Cc1ccc(C(=O)C2(C)C3c4cc(Br)ccc4OC(=O)C32C(=O)c2ccco2)cc1 (configuration not stated) | -3.13* | -22.4 | 10.8 | 24.1
Cc1nn(-c2ccccc2)c(C)c1C(=O)OCC(=O)NC12CC3CC(CC(C3)C1)C2 | -3.13* | -11.7 | 14.0 | 8.0
COc1cccc(OC)c1-c1nn2c(-c3cc(-c4ccccc4)n[nH]3)nnc2s1 | -3.1* | 37.5* | -268.5 | -38.7
CCCCN(CC)C(=O)c1ccc(Cl)c(Cl)c1 | 0.79 | 2.7 | 6.0 | -0.2
CCOC(=O)Cc1csc(NC(=O)c2sc3nc4ccc(C)cc4cc3c2N)n1 | 1.17 | 16.7 | 80.6*[fluorescence artefact?] | -13.8
O=C(Nc1ccc(Cl)c(Cl)c1)OCCNC(=O)c1cccc(Cl)c1 | 0.91 | 8.7 | 9.3 | -7.9
Cc1ccc(/C(O)=C2\C(=O)C(=O)N(CC(C)O)C2c2ccc(N(C)C)cc2)cc1 (configuration not stated) | 1.84 | 10.5 | 4.2 | -12.3
COc1ccc(OC)c(NC(=O)COC(=O)c2c3c(nc4ccccc24)CCCC3)c1 | -4.38* | -13.4 | 6.2 | 16.6
COc1ccc(NC(=O)COC(=O)c2c3c(nc4ccccc24)CCCC3)cc1 | -4.52* | -27.2 | 7.5 | 22.9
COc1cccc(-c2nc(-c3ccc4c(c3)-c3ccccc3S4(=O)=O)c(-c3ccccc3)[nH]2)c1OC | -0.62 | 14.6 | 8.2 | -14.0
COc1ccc(C(=O)N(Cc2ccccc2)Cc2cc3cc4c(cc3[nH]c2=O)OCCO4)cc1 | -2.79 | 5.1 | 2.1 | -1.0
O=C(O)c1ccc2c(c1)C(=O)N(c1ccc(Cl)cn1)C2=O | . | 2.0 | 0.9 | -4.3
Cc1csc2ncc(C(=O)NC(C)c3ccccc3)c(=O)n12 (configuration not stated) | . | -4.9 | 2.3 | 3.1
CCCN1C(=O)/C(=C/c2ccc(C)o2)SC1=Nc1ccc(OC)cc1 | -0.62 | 4.2 | 2.4 | -2.1
O=C(c1ccccc1)c1cn[nH]c1-c1ccccc1O | 0.49 | 14.9 | 1.2 | -13.4
COc1c(/C=N/Nc2ccc([N+](=O)[O-])cc2[N+](=O)[O-])c(C)nn1-c1ccccc1 | -0.89 | 8.0 | 10.5 | -5.5
CSc1nc2nccc(-c3ccc(Oc4ccccc4)cc3)n2n1 | 1.15 | -12.0 | 9.3 | 9.1
CCCCCCCCC/C(=N\O)c1ccccn1 | -0.86 | 28.3* | 5.7 | -26.2
COc1c(N2CCN(C(=S)NCc3ccccc3)C(C)C2)c(F)cc2c(=O)c(C(=O)O)cn(C3CC3)c12 (configuration not stated) | 0.69 | 35.1* | -8.2 | -34.0
Cc1nn2c(=O)cc(COC(=O)c3ccc(S(=O)(=O)N4CCCCC4)cc3)nc2s1 | 0.08 | -1.5 | 0.5 | -0.2
Cc1cc(NC(=O)CCCC(=O)Nc2ccc(F)cc2)no1 | -0.03 | -7.5 | -0.5 | 12.0
CCC1=Nc2ccc(Br)cc2C(c2ccccc2)N1CC(=O)OC (configuration not stated) | -0.88 | 1.9 | 3.8 | 0.8
Cn1c(=O)c2c(nc(NCc3ccco3)n2C/C=C/c2ccccc2)n(C)c1=O | -3.04* | . | . | .
O=C1NC2=C(C(=O)CCC2)C(c2ccc3ncccc3c2)N1 (configuration not stated) | 0.53 | 7.5 | 4.7 | -5.3
SMILES | Pyk2 oligo antag | LYP inh 2 | Rev-RRE block | PTPN22 act
COc1ccc2cc(C3(C)NC(=O)NC3=O)ccc2c1 (configuration not stated) | -0.49 | -2.8 | 36.9* | 0.1
COC(=O)C1=C(C)N=c2s/c(=C/c3cccs3)c(=O)n2C1c1cccs1 (configuration not stated) | -0.75 | 1.3 | 6.1 | -3.6
CC(=O)Oc1ccc2ccccc2c1C(NC(=O)C(C)C)c1cccc([N+](=O)[O-])c1 (configuration not stated) | -2.89 | 5.2 | 7.2 | -8.9
CN(C(=O)CSc1nnc(Nc2ccccc2)s1)c1c(N)n(Cc2ccccc2)c(=O)[nH]c1=O | 0.05 | 7.1 | 12.9 | -5.4
CC1(C(=O)c2ccccc2)C2c3c(ccc4ccccc34)OC(=O)C21C(=O)N1CCOCC1 (configuration not stated) | -0.72 | 5.0 | 0.3 | -0.3
CCCCNC(=O)CN(c1cccc(Br)c1)S(C)(=O)=O | 0.44 | 3.5 | 5.1 | -3.9
COc1ccccc1/C=C/C=N/n1c(-c2ccc(C)cc2)n[nH]c1=S | -1.13 | . | . | .
Cc1cc(/C=C2\SC(=S)NC2=O)c(C)n1C1CC1 | 0.17 | 1.6 | 65.1* | -2.6
Cc1c(C(=O)OC(C)CCN(C)C)oc2ccccc12 (configuration not stated) | 0.96 | -4.4 | 141.3*[fluorescence artefact?] | 1.7
Nc1c(S(=O)(=O)c2cccs2)c2nc3ccccc3nc2n1/N=C/c1cccc(O)c1 | -3.25* | 0.8 | 3.1 | -2.8
O=C1[C@H]2[C@@H](C(=O)N1c1cccc3ccccc13)C1(C(=O)c3ccccc3C1=O)N1CCC[C@@H]21 | 0.54 | -9.4 | 7.1 | 6.6
O=[N+]([O-])c1ccc(N/N=C/c2cn(-c3ccccc3)nc2-c2ccccc2)cc1 | -1.61 | -1.3 | 63.7* | 2.8
CN1CCCc2cc(C=O)ccc21 | 0.86 | -30.1 | 4.1 | 29.3
Cn1c(Oc2ccccc2NCc2cc(Br)ccc2O)cc(=O)n(C)c1=O | -3.06* | 5.6 | 3.0 | -3.4
O=C1c2cccc3c(N4CCCCC4)ccc(c23)C(=O)N1c1ccccn1 | 0.09 | 7.2 | 126.3*[fluorescence artefact?] | -7.8
COc1ccc2cc(CN(Cc3ccco3)C(c3nnnn3C3CCCCC3)C(C)C)c(=O)[nH]c2c1 (configuration not stated) | -0.5 | 26.3* | 7.5 | -23.2
CC(=O)Oc1ccc2ccccc2c1C(NC(=O)Cc1ccccc1)c1ccccc1 (configuration not stated) | -3.97* | -4.5 | 1.3 | 11.3
Cc1nn(-c2ccccc2)c(C)c1C(=O)OCC(=O)NC(=O)NC1CCCC1 | -3.39* | -0.6 | 10.8 | 4.0
COC(=O)c1c(=O)n(O)c2ccc(OC)cc2[n+]1[O-] | 0.94 | 5.9 | 41.4* | -7.7
CSc1nsc(SCC(=O)N2CCN(c3ccccc3)CC2)n1 | 0.68 | 14.4 | 6.0 | -12.1
CCCCSc1nc2c(cc1C#N)CCC2 | 1.7 | -25.8 | 13.3 | 19.5
CCn1nc(C)c(/C=C2\CCCC3=C2OC(N)=C(C#N)C3c2c(C)nn(CC)c2C)c1C (configuration not stated) | . | 2.0 | 46.9* | -2.7
CCOC(=O)/C(C#N)=C\c1ccc(N2CCN(C)CC2)cc1 | -0.8 | 0.7 | 16.4 | -3.1
CC1CN(S(=O)(=O)c2ccc(NC(=O)c3cc(-c4ccccc4O)n[nH]3)cc2)CC(C)O1 (configuration not stated) | -3.07* | -3.6 | -0.5 | 3.7
Cn1cc(Br)c(C(=O)NC2CCCCC2)n1 | 0.32 | 7.1 | 7.0 | -3.4
O=S(=O)(c1ccc(N2CCCC2)nc1)N1CCOCC1 | -0.48 | -26.7 | -2.2 | 27.9
CCCCCCc1cc2cc(-c3nnc(-c4ccccc4OC)o3)c(=O)oc2cc1O | -3.1* | 46.5* | 143.1*[fluorescence artefact?] | -45.9
COc1ccccc1NS(=O)(=O)c1cc([N+](=O)[O-])ccc1N/N=C/c1c[nH]c2ccccc12 | -2.95 | 5.7 | 63.9*[fluorescence artefact?] | -4.0
